Laboratory results taken from ChEMBL document CHEMBL1777792, “Synthesis and evaluation of indole-based new scaffolds for antimicrobial activities--identification of promising candidates” (Bioorg Med Chem Lett, 2011).

Tests used:
[1] = test system: Candida albicans; experiment: Antifungal activity against Candida albicans in yeast extract-peptone-glucose medium at 250 ug/ml after 48 hrs by disc diffusion assay in presence of 150 ug/ml of congo red; format: functional
How it was run: (§1)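 C. albicans cells at a set number were spread on YEPD agar, either plain or containing the cell-wall disruptant named in the line (SDS, Congo red or calcofluor white). Compound solution, or the reference solvent as control, was spotted onto 0.5 cm discs placed on the lawn. Plates were incubated at 30 °C and the inhibition zone diameter was measured.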

[2] = test system: Candida albicans; experiment: Antifungal activity against Candida albicans in yeast extract-peptone-glucose medium at 250 ug/ml after 48 hrs by disc diffusion assay in presence of rhodamine 6G
[3] = test system: Candida albicans; experiment: Antifungal activity against Candida albicans in yeast extract-peptone-glucose medium at 250 ug/ml after 48 hrs by disc diffusion assay in presence of 100 ug/ml of calcofluor white; format: functional; how it was run: as §1
[4] = test system: Candida albicans; experiment: Antifungal activity against Candida albicans in yeast extract-peptone-glucose medium at 250 ug/ml after 48 hrs by disc diffusion assay in presence of 0.01% of sodium dodecylsulphate; format: functional; conditions: read-out: DIZ; how it was run: as §1
[5] = test system: Escherichia coli; experiment: Antibacterial activity against Escherichia coli harboring ampicillin-resistance gene encoding plasmid at 333 ug/ml after 24 hrs by disc diffusion assay; format: functional; conditions: read-out: DIZ
How it was run: (§2)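 Disc diffusion used an E. coli strain carrying a plasmid that encodes an ampicillin-resistance gene. Inhibition zone diameters were recorded and compared against the corresponding solvent controls.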

[6] = test system: Candida albicans; experiment: Antifungal activity against Candida albicans in yeast extract-peptone-glucose medium at 250 ug/ml after 48 hrs by disc diffusion assay; format: functional; conditions: read-out: DIZ; how it was run: as §1
[7] = test system: Candida albicans; experiment: Antifungal activity against Candida albicans in yeast extract-peptone-glucose medium at 375 ug/ml after 48 hrs by disc diffusion assay in presence of 150 ug/ml of congo red; format: functional; how it was run: as §1
[8] = test system: Candida albicans; experiment: Antifungal activity against Candida albicans in yeast extract-peptone-glucose medium at 375 ug/ml after 48 hrs by disc diffusion assay; format: functional; conditions: read-out: DIZ; how it was run: as §1
[9] = test system: Candida albicans; experiment: Antifungal activity against Candida albicans in yeast extract-peptone-glucose medium at 375 ug/ml after 48 hrs by disc diffusion assay in presence of 0.01% of sodium dodecylsulphate; format: functional; conditions: read-out: DIZ; how it was run: as §1
[10] = test system: Candida albicans; experiment: Antifungal activity against Candida albicans in yeast extract-peptone-glucose medium at 375 ug/ml after 48 hrs by disc diffusion assay in presence of 100 ug/ml of calcofluor white; format: functional; how it was run: as §1
[11] = test system: Escherichia coli; experiment: Antibacterial activity against Escherichia coli harboring ampicillin-resistance gene encoding plasmid at 500 ug/ml after 24 hrs by disc diffusion assay; format: functional; conditions: read-out: DIZ; how it was run: as §2
[12] = test system: Candida albicans; experiment: Antifungal activity against Candida albicans in yeast extract-peptone-glucose medium at 375 ug/ml after 48 hrs by disc diffusion assay in presence of rhodamine 6G
[13] = test system: Candida albicans; experiment: Antifungal activity against Candida albicans in yeast extract-peptone-glucose medium at 500 ug/ml after 48 hrs by disc diffusion assay in presence of rhodamine 6G
[14] = test system: Candida albicans; experiment: Antifungal activity against Candida albicans in yeast extract-peptone-glucose medium at 500 ug/ml after 48 hrs by disc diffusion assay in presence of 0.01% of sodium dodecylsulphate; format: functional; conditions: read-out: DIZ
How it was run: (§3)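 Disc diffusion on YEPD agar containing a cell-wall-disrupting agent (SDS, Congo red or calcofluor white) and spread with a set number of C. albicans cells. Compound and reference solvent spotted on 0.5 cm discs. Incubated at 30 °C, then inhibition zone diameter measured against solvent.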

[15] = test system: Candida albicans; experiment: Antifungal activity against Candida albicans in yeast extract-peptone-glucose medium at 500 ug/ml after 48 hrs by disc diffusion assay in presence of 100 ug/ml of calcofluor white; format: functional; how it was run: as §3
[16] = test system: Candida albicans; experiment: Antifungal activity against Candida albicans in yeast extract-peptone-glucose medium at 500 ug/ml after 48 hrs by disc diffusion assay; format: functional; conditions: read-out: DIZ
How it was run: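 Solid-phase assay on YEPD agar spread with a set number of C. albicans cells. Compound solution and reference solvent spotted onto 0.5 cm discs. Plates incubated at 30 °C, and inhibition zone diameter measured against solvent control.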

[17] = test system: Candida albicans; experiment: Antifungal activity against Candida albicans in yeast extract-peptone-glucose medium at 500 ug/ml after 48 hrs by disc diffusion assay in presence of 150 ug/ml of congo red; format: functional; how it was run: as §3
[18] = test system: Escherichia coli; experiment: Antibacterial activity against Escherichia coli harboring ampicillin-resistance gene encoding plasmid at 300 ug/ml after 24 hrs by disc diffusion assay; format: functional; conditions: read-out: DIZ; how it was run: as §2
[19] = test system: Candida albicans; experiment: Antifungal activity against Candida albicans in yeast extract-peptone-glucose medium at 300 ug/ml after 48 hrs by disc diffusion assay in presence of 0.01% of sodium dodecylsulphate; format: functional; conditions: read-out: DIZ; how it was run: as §1
[20] = test system: Candida albicans; experiment: Antifungal activity against Candida albicans in yeast extract-peptone-glucose medium at 300 ug/ml after 48 hrs by disc diffusion assay in presence of 150 ug/ml of congo red; format: functional; how it was run: as §1
[21] = test system: Candida albicans; experiment: Antifungal activity against Candida albicans in yeast extract-peptone-glucose medium at 300 ug/ml after 48 hrs by disc diffusion assay in presence of […]; format: functional
How it was run: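 This is a C. albicans disc diffusion on YEPD agar containing rhodamine 6G, a substrate of the Cdr1p/Cdr2p ATP-dependent efflux pumps, to test for enhanced R6G toxicity. A set number of cells was spread, and 0.5 cm discs were spotted with compound solution or reference solvent. Plates were incubated at 30 °C and the zone diameter was measured.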

[22] = test system: Escherichia coli; experiment: Antibacterial activity against Escherichia coli harboring ampicillin-resistance gene encoding plasmid at 250 ug/ml after 24 hrs by disc diffusion assay; format: functional; conditions: read-out: DIZ; how it was run: as §2
[23] = test system: Candida albicans; experiment: Antifungal activity against Candida albicans in yeast extract-peptone-glucose medium at 300 ug/ml after 48 hrs by disc diffusion assay; format: functional; conditions: read-out: DIZ; how it was run: as §1

SMILES: O=C(C(=O)N1CCOCC1)c1cn(CCCCn2cc(C(=O)C(=O)N3CCOCC3)c3ccccc32)c2ccccc12
- diameter of the inhibition zone (DIZ) [1]: 5 mm
- diameter of the inhibition zone (DIZ) [2]: 7.5 mm
- diameter of the inhibition zone (DIZ) [3]: 7.5 mm
- zone of inhibition at 250 µg/mL [4]: 7 mm
- zone of inhibition at 333 µg/mL [5]: 10 mm
- zone of inhibition at 250 µg/mL [6]: 6 mm

SMILES: O=C(C(=O)N1CCCC1)c1cn(CCCCCn2cc(C(=O)C(=O)N3CCCC3)c3ccccc32)c2ccccc12
- diameter of the inhibition zone (DIZ) [7]: 8 mm
- zone of inhibition at 375 µg/mL [8]: 5.5 mm
- zone of inhibition at 375 µg/mL [9]: 6 mm
- diameter of the inhibition zone (DIZ) [10]: 5.5 mm
- zone of inhibition at 500 µg/mL [11]: 8 mm
- diameter of the inhibition zone (DIZ) [12]: 6.5 mm

SMILES: O=C(C(=O)N1CCCCC1)c1cn(CCCn2cc(C(=O)C(=O)N3CCCCC3)c3cc(Br)ccc32)c2ccc(Br)cc12
- diameter of the inhibition zone (DIZ) [13]: 7.5 mm
- zone of inhibition at 500 µg/mL [14]: 8 mm
- zone of inhibition at 500 µg/mL [11]: 9 mm
- diameter of the inhibition zone (DIZ) [15]: 6.5 mm
- zone of inhibition at 500 µg/mL [16]: 6 mm
- diameter of the inhibition zone (DIZ) [17]: 9.5 mm

SMILES: O=C(C(=O)N1CCCCC1)c1cn(Cc2ccc(Cn3cc(C(=O)C(=O)N4CCCCC4)c4ccccc43)cc2)c2ccccc12
- zone of inhibition at 300 µg/mL [18]: 9 mm
- zone of inhibition at 300 µg/mL [19]: 7.5 mm
- diameter of the inhibition zone (DIZ) [20]: 7.5 mm
- diameter of the inhibition zone (DIZ) [21]: 6 mm

SMILES: O=C(C(=O)N1CCOCC1)c1cn(Cc2ccc(Cn3cc(C(=O)C(=O)N4CCOCC4)c4ccccc43)cc2)c2ccccc12
- diameter of the inhibition zone (DIZ) [1]: 6 mm
- diameter of the inhibition zone (DIZ) [2]: 6 mm
- diameter of the inhibition zone (DIZ) [3]: 6 mm
- zone of inhibition at 250 µg/mL [22]: 10.5 mm
- zone of inhibition at 250 µg/mL [4]: 6.5 mm
- zone of inhibition at 250 µg/mL [6]: 6.5 mm

SMILES: OC(Cn1cncn1)(Cn1cncn1)c1ccc(F)cc1F [FLUCONAZOLE]
- zone of inhibition at 300 µg/mL [23]: 15 mm

SMILES: Clc1ccc(COC(Cn2ccnc2)c2ccc(Cl)cc2Cl)c(Cl)c1 (stereo not given) [MICONAZOLE]
- zone of inhibition at 300 µg/mL [23]: 12 mm
